Assay outcomes as filed in PubChem.
Only some compounds are listed: those with a hit (about 3.1% of all), similar ones and a draw of the others.
MEKK2 WT-MEK5: raises or lowers MEK5 binding to wildtype human MEKK2 PB1 domain. bead flow cytometry, Alexa488-MEK5 binding to MEKK2 WT; actives lie on both sides. binding response (% of control), % at 10 µM. actives 1.1% (n = 290,000); in the data active = binding response below about 67% or above about 130%
Apaf1 inhib: human Apaf-1 inhibition. reconstituted apoptosome caspase-3 activity, DEVD-Rh110 fluorescence. actives 0.71% (n = 330,000). AID 489030. inhibition, % at 20 µM; active = inhibition of at least 40% at 20 µM
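System: reconstituted apoptosome with Apaf-1, cytochrome c, caspase-9, procaspase-3, dATP; Signal: Rh110 fluorescence intensity; Schedule: 30 min compound preincubation, 50 min activation, room temperature; Reagent: cytochrome c trigger plus (Z-DEVD)2-Rh110 caspase-3 substrate.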
MEKK3 PB1 HTS: MEKK3-MEK5 PB1 interaction, increase or decrease; Q99759; bead-based flow cytometry, Alexa488-MEK5 binding to MEKK3; actives lie on both sides; 0 = blocked by unlabeled MEK5, 100 = vehicle; binding response (% of control), % at 10 µM; actives 1.4% (n = 290,000); AID 1529;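 active = binding response more than 3 SD above or below the average of its plate-row segment, actives on both sides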;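 also: Alexa488 bead fluorescence after subtracting the streptavidin-only scavenger bead signal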
PREPL inhibitor: human PREPL enzyme inhibition | Q4J6C6 | recombinant PREPL, fluorescence polarization activity-based probe | inhibition, % at 5.96 µM | actives 0.68% (n = 320,000); in the data active = inhibition above about 43%
Target sequence (Q4J6C6 whole entry, looked up): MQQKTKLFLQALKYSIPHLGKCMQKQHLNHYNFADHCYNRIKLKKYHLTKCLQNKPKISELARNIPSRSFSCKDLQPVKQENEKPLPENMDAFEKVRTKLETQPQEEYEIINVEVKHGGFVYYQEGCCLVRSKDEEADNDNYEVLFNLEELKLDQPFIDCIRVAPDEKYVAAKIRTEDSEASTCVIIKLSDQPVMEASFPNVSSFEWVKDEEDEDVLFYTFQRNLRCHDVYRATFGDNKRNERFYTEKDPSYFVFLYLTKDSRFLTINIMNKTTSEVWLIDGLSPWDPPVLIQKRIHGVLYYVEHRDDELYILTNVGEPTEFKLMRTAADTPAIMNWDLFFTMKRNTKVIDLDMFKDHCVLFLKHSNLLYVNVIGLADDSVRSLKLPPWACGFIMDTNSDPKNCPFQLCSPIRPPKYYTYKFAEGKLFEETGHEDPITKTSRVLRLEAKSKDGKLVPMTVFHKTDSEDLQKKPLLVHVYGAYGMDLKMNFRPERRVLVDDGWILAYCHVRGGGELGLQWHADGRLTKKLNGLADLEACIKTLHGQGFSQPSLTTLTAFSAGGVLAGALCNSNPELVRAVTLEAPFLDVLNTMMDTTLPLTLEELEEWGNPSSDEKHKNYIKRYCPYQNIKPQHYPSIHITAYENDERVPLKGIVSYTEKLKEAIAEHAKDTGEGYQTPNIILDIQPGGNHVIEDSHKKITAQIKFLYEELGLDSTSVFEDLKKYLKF
UBC13 polyUb: human UBC13 polyubiquitination inhibition; UBC13 polyubiquitin chain formation, TR-FRET; inhibition, % at 20 µM; actives 0.47% (n = 330,000); in the data active = inhibition above about 45%, passing the limit was not always enough
MEKK2mut PB1 HTS: signal of MEK5 binding to mutant human MEKK2 PB1 domain. actives 0.35% (n = 290,000). bead flow cytometry, Alexa488-MEK5 binding to MEKK2 mutant. percent response, % at 10 µM; in the data active = percent response above about 24%, passing the limit was not always enough
MEKK2wt confirm: raises or lowers MEK5 binding to wildtype human MEKK2, retest. shares compounds with MEKK3 PB1 HTS. bead flow cytometry, Alexa488-MEK5 binding to MEKK2 WT; actives lie on both sides. binding response (% of control), % at 10 µM. actives 2.4% (n = 5,900). AID 1892; in the data active = binding response below about 16% or above about 210%; inactive = in between
MEKK2mut confirm: signal of MEK5 binding to mutant human MEKK2, retest; shares compounds with MEKK3 PB1 HTS; bead flow cytometry, Alexa488-MEK5 binding to MEKK2 mutant; percent response, % at 10 µM; actives 2% (n = 5,900); in the data active = percent response mostly above about 71%, no sharp cut-off; inactive = mostly below about 38%;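 also: higher means compound restores mutant binding toward wildtype level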
MEKK3 confirm: MEKK3-MEK5 PB1 inhibition, single concentration confirmation. shares compounds with MEKK3 PB1 HTS. bead flow cytometry, Alexa488-MEK5 binding to MEKK3; hits give low values. actives 1.8% (n = 5,900). binding response (% of control), % at 10 µM. AID 1894;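 active = binding response below 72% of control, or above a set upper limit, though filed actives all read lower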;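 also: lower values mean stronger disruption of MEK5 binding to MEKK3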
Large screens that a line does not name were inactive (follow-up assays come after a bar, where shown); [ ] = remark or other dose.

COc1ccccc1NC(=O)COC(=O)C1CCCC1	none (no result: MEKK2 WT-MEK5, MEKK3 PB1 HTS, MEKK2mut PB1 HTS)
CC(=O)ONC(=Nc1ccccc1)c1nonc1N	MEKK3 PB1 HTS 47.0[inhibitor] | MEKK2wt confirm inactive | MEKK2mut confirm inactive | MEKK3 confirm inactive
Oc1ccc2ccccc2c1-c1sc(Nc2ccccc2)n[n+]1-c1ccc(F)cc1	none
CCn1nc(C(=O)N2CCN(Cc3nc4ccccc4s3)CC2)c2ccccc2c1=O	none (no result: MEKK2 WT-MEK5, MEKK3 PB1 HTS, MEKK2mut PB1 HTS)
COc1cccc(N2CCN(CC(=O)NC(=O)NC3CCCCC3)CC2)c1	none (no result: MEKK2 WT-MEK5, MEKK3 PB1 HTS, PREPL inhibitor, MEKK2mut PB1 HTS)
O=C(NCCO)c1cc2c([nH]c3ccccc32)c(-c2ccccc2)n1	none
COc1ccc(NC(=O)COC(=O)c2ccc([N+](=O)[O-])o2)cc1Cl	MEKK3 PB1 HTS 131.0 | MEKK2wt confirm inactive | MEKK2mut confirm inactive | MEKK3 confirm inactive
Cn1cccc1CC(=O)NNC(=O)Nc1ccc(F)cc1	MEKK3 PB1 HTS 147 | MEKK2wt confirm inactive | MEKK2mut confirm inactive | MEKK3 confirm inactive
COc1ccc2[nH]cc(CCNC(=O)Cc3ccc(Cl)cc3)c2c1	none
CCOC(=O)C1CCN(C(=O)CCc2ccc(S(=O)(=O)NCC(C)C)cc2)CC1	MEKK2mut PB1 HTS 26.0 | MEKK2wt confirm inactive | MEKK2mut confirm inactive | MEKK3 confirm inactive
COc1ccc(Cl)cc1NC(=S)NCCCN1CCCC1=O	MEKK3 PB1 HTS 46[inhibitor] | MEKK2wt confirm inactive | MEKK2mut confirm inactive | MEKK3 confirm inactive
CN(C)CCCNC(=O)/C(=C\c1ccc(-c2ccc(Br)cc2)o1)NC(=O)c1ccccc1	none
CCC(=O)NCCNc1ccc([N+](=O)[O-])cn1	MEKK3 PB1 HTS 74.0[inhibitor] | MEKK2wt confirm inactive | MEKK2mut confirm inactive | MEKK3 confirm inactive
CC(=O)N1CCN(c2ccc(NC(=O)c3ccc(OCc4ccccc4)cc3)cc2)CC1	MEKK3 PB1 HTS 62[inhibitor] | MEKK2wt confirm inactive | MEKK2mut confirm inactive | MEKK3 confirm inactive
CC(C)(C)c1ccc(CNc2ccc([N+](=O)[O-])cn2)cc1	MEKK3 PB1 HTS 145.0 (no result: Apaf1 inhib, UBC13 polyUb) | MEKK2wt confirm inactive | MEKK2mut confirm inactive | MEKK3 confirm inactive
COc1ccc(Nc2nc(N)nc(CSCCO)n2)cc1	MEKK2 WT-MEK5 135.0 | MEKK2wt confirm inactive | MEKK2mut confirm inactive | MEKK3 confirm inactive
CCN(CC)C(=O)c1[nH]cnc1C(=O)NCC(=O)OCc1ccccc1	none
Cc1cccc(N2CCN(C(=O)c3ccncc3)CC2C)c1 (centres undefined)	none
Cc1noc(C)c1S(=O)(=O)Nc1ccc(C(=O)NC2CCCCC2)cc1	MEKK2 WT-MEK5 33.0[inhibitor], MEKK3 PB1 HTS 20.0[inhibitor] | MEKK2wt confirm inactive | MEKK2mut confirm inactive | MEKK3 confirm inactive
CC(=O)N1N=C(c2ccco2)CC1c1ccc(C)cc1 (centres undefined)	MEKK3 PB1 HTS 135 | MEKK2wt confirm inactive | MEKK2mut confirm inactive | MEKK3 confirm inactive
O=C(Nc1ccc(N2CCCC2)cc1)c1ccc(Br)cc1	MEKK2 WT-MEK5 151 | MEKK2wt confirm inactive | MEKK2mut confirm inactive | MEKK3 confirm inactive
C/C(=N\NC(=O)c1nnn(-c2nonc2N)c1CN1CCOCC1)c1ccc(CC(C)C)cc1	none
CCN(CC)c1ccc(/C=N/NC(=O)c2nnn(-c3nonc3N)c2C(C)C)c(O)c1	MEKK2 WT-MEK5 1.0[inhibitor], MEKK3 PB1 HTS 2.0[inhibitor] | MEKK2wt confirm inactive | MEKK2mut confirm inactive | MEKK3 confirm inactive
N#Cc1c2nc3ccccc3nc2n2cc(NC(=O)c3ccc(F)cc3)ccc12	MEKK2 WT-MEK5 -1.0[inhibitor], MEKK3 PB1 HTS 56[inhibitor] (no result: Apaf1 inhib, PREPL inhibitor, UBC13 polyUb) | MEKK2wt confirm inactive | MEKK2mut confirm inactive | MEKK3 confirm inactive
CC1(OC(=O)c2ccc(Cl)nc2)C(=O)C=C2C=C(C3CC3)OC=C2C1=O (centres undefined)	none
CCOC(=O)c1c(NC(=O)Cn2cc([N+](=O)[O-])cn2)sc2c1CCC2	none
Clc1cccc(CNCCCSc2ncccn2)c1	MEKK2 WT-MEK5 139.0, MEKK2mut PB1 HTS 27.0 | MEKK2wt confirm inactive | MEKK2mut confirm inactive | MEKK3 confirm inactive
COc1ccc(Cl)cc1C(=O)OCC(=O)c1ccc[nH]1	none (no result: MEKK2 WT-MEK5, MEKK3 PB1 HTS, MEKK2mut PB1 HTS)
CC(C)N1C(=O)C(=O)N(CC(=O)N2c3ccccc3NC(=O)CC2C)C1=O (centres undefined)	none (no result: MEKK2 WT-MEK5, MEKK3 PB1 HTS, PREPL inhibitor, MEKK2mut PB1 HTS)
CCOc1ccc(CC(=NCCc2ccccc2)C2=C(O)CC(C)(C)CC2=O)cc1OCC	MEKK3 PB1 HTS 146.0 | MEKK2wt confirm inactive | MEKK2mut confirm inactive | MEKK3 confirm inactive
CCOc1ccc(/C=N/NC(=O)CN2CCCCCCC2)cc1	none
Cc1ccc(C)c(N2CC(C(=O)OCC(=O)Nc3cc(C)on3)CC2=O)c1 (centres undefined)	none
CN(CC(=O)Nc1ccc(Cl)cc1)CC(=O)Nc1ccc(F)c(F)c1F	MEKK3 PB1 HTS 131 | MEKK2wt confirm inactive | MEKK2mut confirm inactive | MEKK3 confirm inactive
COc1ccc(C(C(=O)NC2CCCC2)N(C(=O)c2ccoc2C)c2ccccc2)cc1 (centres undefined)	MEKK3 PB1 HTS 137 | MEKK2wt confirm inactive | MEKK2mut confirm inactive | MEKK3 confirm inactive
CC(=O)N1CCN(S(=O)(=O)c2cccc(C(=O)NC3CC3)c2)CC1	none (no result: MEKK2 WT-MEK5, MEKK3 PB1 HTS, MEKK2mut PB1 HTS)
Cc1cc(OCCOCCNCc2ccccc2)ccc1C(C)C	MEKK2 WT-MEK5 134 | MEKK2wt confirm inactive | MEKK2mut confirm inactive | MEKK3 confirm inactive
COc1cccc(NC(=O)c2ccco2)c1	MEKK2 WT-MEK5 1.0[inhibitor], MEKK3 PB1 HTS 1.0[inhibitor] | MEKK2wt confirm inactive | MEKK2mut confirm inactive | MEKK3 confirm inactive
Cc1ccc(CC(=O)N2CCN(C(=O)c3ccco3)CC2)cc1	MEKK3 PB1 HTS 49[inhibitor] | MEKK2wt confirm inactive | MEKK2mut confirm inactive | MEKK3 confirm inactive
O=C(COC(=O)c1cc(Br)ccc1O)NNC(=O)c1cccs1	none (no result: MEKK2 WT-MEK5, MEKK3 PB1 HTS, MEKK2mut PB1 HTS)
COc1ccc(C(C(=O)NC2CCCCC2)N(C(=O)c2sc(C)nc2C)c2ccccc2)cc1 (centres undefined)	none
CCNC(=O)CC1C(=O)N(c2ccccc2)C(=O)N1CCOC (centres undefined)	none
COc1ccccc1CCNC(=O)C(=O)NCC1OCCN1C(=O)c1ccc(Cl)cc1 (centres undefined)	none
COCCn1cc(-c2csc(N)n2)c2ccccc21	none
Cc1cn(CCC(=O)Nc2ccc(N3CCOCC3)cc2)c2ccccc12	MEKK3 PB1 HTS 128 | MEKK2wt confirm inactive | MEKK2mut confirm inactive | MEKK3 confirm inactive
